G6PDH counter = L. mesenteroides G6PDH inhibition counter-screen | Purified L. mesenteroides G6PDH, diaphorase/resazurin coupled fluorescence, 45 min | inhibition, % at 5 µM | 0.12% of 200,000 active | AID 1020; in the data active = inhibition above about 50%
PMI act satM6P = increases human PMI activity with near-saturating mannose 6-phosphate; 0.34% of 190,000 active; coupled PMI enzyme assay, resazurin fluorescence, 20 min; hits give high values; 1 = untreated enzyme, 0 = substrate-free blank; AID 1216; activation factor at 20 µM; P34949;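 active = activation factor of 2 or more at 20 µM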
Target sequence (P34949 whole entry, looked up): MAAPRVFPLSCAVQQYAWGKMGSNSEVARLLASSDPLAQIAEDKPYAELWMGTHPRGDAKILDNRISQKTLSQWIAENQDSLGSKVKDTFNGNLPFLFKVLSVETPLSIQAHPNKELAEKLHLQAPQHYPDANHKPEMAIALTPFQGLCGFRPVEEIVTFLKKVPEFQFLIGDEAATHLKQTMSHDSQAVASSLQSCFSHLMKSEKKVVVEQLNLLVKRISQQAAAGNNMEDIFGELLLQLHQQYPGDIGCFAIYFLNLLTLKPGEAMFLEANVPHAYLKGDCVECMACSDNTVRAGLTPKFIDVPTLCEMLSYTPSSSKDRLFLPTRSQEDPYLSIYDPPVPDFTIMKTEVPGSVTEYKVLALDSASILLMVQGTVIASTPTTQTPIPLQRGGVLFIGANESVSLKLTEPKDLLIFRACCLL
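test system = human PMI in coupled enzyme assay | medium = HEPES-buffered pH 7.4 with magnesium and detergent | also added = 1.0 mM mannose-6-phosphate substrate with 0.22 mM NADP+ | compound = 20 µM single dose | times = 20 min incubation at room temperature | measured by = resorufin fluorescence (Ex 544/Em 590 nm) from resazurin via diaphorase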
Diaphorase inh = counter-screen for diaphorase-based assays: diaphorase inhibitors and chemical oxidizers; inhibition, % at 20 µM; diaphorase resazurin-to-resorufin fluorescence, NADH, 16 min; bacterial (C. kluyveri) enzyme, not human; 0.69% of 190,000 active;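 active = primary screen inhibition at 20 µM above a set limit, cut at about 50% in these data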;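 also: plate controls were DMSO with full reaction for no effect and wells lacking NADH for full effect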
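controls = No-NADH positive control and DMSO neutral control | system = Clostridium kluyveri diaphorase enzyme | timing = reaction incubation of 16 min at room temperature | signal = resorufin fluorescence 544/590 nm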
Diaphorase act = counter-screen for diaphorase-based assays: diaphorase activators and chemical reducers; Diaphorase/resazurin coupled assay, resorufin fluorescence, 16 min; hits give high values; 1 = vehicle wells, 0 = NADH-free wells; activation factor at 20 µM; 0.005% of 190,000 active; AID 1229;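 active = diaphorase activity raised at least twofold by the compound at 20 µM; inactive = activation factor below 2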
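Material: purified diaphorase enzyme from Clostridium kluyveri; Also added: 0.114 mM NADH and 0.1 mM resazurin, final amounts; Doses: single compound dose of 20 µM, 1% DMSO final; Times: 16 min enzyme reaction, ambient temperature; Detection: resorufin fluorescence, excitation 544 nm, emission 590 nm; Measure: increased resorufin signal from activators or reducing compounds.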
PMI act = increases human mannose-6-phosphate isomerase activity. 0.005% of 190,000 active. P34949. purified human PMI, coupled resazurin fluorescence, 20 min; hits give high values; 1 = vehicle control, 0 substrate-free wells. activation factor at 20 µM;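 active = activation factor of 2 or more at 20 µM, relative to plate controls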
The depositor's hits bear a star. Rows were chosen to be rich in hits. Some 1.1% of all compounds tested hit in one or more screens of this group.

SMILES | G6PDH counter | PMI act satM6P | Diaphorase inh | Diaphorase act | PMI act
COc1ccc(CCNC(=O)c2c(N)n(CCN3CCOCC3)c3nc4ccccc4nc23)cc1 | -36.6 | 1.1 | 58.6* | 0.4 | 1
O=C1NC(=O)N(Cc2ccccc2)C(=O)/C1=C\c1ccco1 | 2.7 | 2.3* | 11.6 | 0.9 | 1.6
CC(C)CN1CCN(Cc2cccc3c2OCO3)CC1CCO (configuration not stated) | 7.3 | 1 | 8.6 | 0.9 | 0.9
Cn1cccc1/C=C1/C(=O)NC(=O)N(Cc2ccccc2)C1=O | -1.8 | 1 | 18.5 | 0.8 | 1.1
Cc1ccc(NP(=O)(Nc2ccc(C)cc2)Oc2ccccc2)cc1 | -4.5 | 0.8 | 26.9 | 0.7 | 0.8
CCOc1ccc(N2C(=O)NC(=O)/C(=C/c3cnc(SC)nc3)C2=O)cc1 | 13.4 | 1.3 | 1.7 | 1 | 1.1

High-throughput results as filed in PubChem.
